In publication PMC6391190 (Pharmacological research, 2019):
“And” between values parts separate entries of the source, which are not always exact repeats. Identical values can stand only once. “Also recorded” adds a separate entry of the source.

Key:
BCRP [1] = assay: qPCR of BCRP mRNA in BeWo trophoblast cells; format: cell-based, human; conditions: for inhibition of AEA-mediated down-regulation of BCRP mRNA: 0.1 μM, co-treatment with AEA 10 μM; for reversal of the effects of AEA on BCRP: SB366791 1 μM, GW6471 5 μM, GW9662 5 μM, PD98059
BCRP [2] = assay: Hoechst 33342 transport; format: cell-based, human
BCRP [3] = assay: qPCR of BCRP mRNA in human term placental explants; format: cell-based; conditions: AEA 1 μM, 24 h
How it was run: (§1)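 Term placental explants were cultured 24 h with AEA (1 μM, 0.05% ethanol final), replenished after 12 h. Explants were snap-frozen and homogenized in RNAzol (bead homogenizer, 4 min, 40 Hz). Reverse transcription used 1000 ng RNA with random primers and MultiScribe (25°C 10 min, 37°C 120 min, 85°C 5 min), then qPCR. Values are means of 3 placentas (3-6 samples each) ± SE.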

[4] = system: syncytialization-related genes (hCGα, syncytin-1, syncytin-2); assay: qPCR of syncytialization-related genes in human term placental explants; format: cell-based
How it was run: as §1

BCRP [5] = assay: Western blot of BCRP protein in human term placental explants; format: cell-based; conditions: AEA 1 μM, 24 h, densitometry
[6] = system: syncytialization markers (hCGβ, syncytin-2, syncytin-1, hCGα); assay: qPCR of syncytialization markers in BeWo trophoblast cells; format: cell-based, human
How it was run: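 BeWo cells took AEA (ethanol vehicle) either at 10 μM over a time course (including 18, 24 and 48 h, with time-matched vehicle controls) or at 0.01-10 μM for 24 h. Cells were scraped into RNAzol and homogenized. Reverse transcription used 1000 ng RNA with random primers (25°C 10 min, 37°C 120 min, 85°C 5 min), followed by qPCR; mean ± SE, n = 4.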

BCRP [7] = assay: Western blot of BCRP protein in BeWo cells; format: cell-based, human; conditions: AEA 10 μM, 24 h
How it was run: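 BeWo cells exposed 24 h to AEA (10 μM) or vehicle; AEA was dissolved in ethanol. Cells were lysed in 20 mM Tris-HCl, 150 mM NaCl, 5 mM EDTA, 1% Triton X-100 with protease inhibitor cocktail. Western blotting detected BCRP at 72 kDa, with β-actin (42 kDa) as the loading control. Densitometry was performed.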

BCRP [8] = assay: Zearalenone transport with HPLC measurement in BeWo cells; format: cell-based, human; conditions: for percent efflux of zearalenone: BeWo
BCRP [9] = assay: BODIPY-glyburide Transwell transport across BeWo monolayers; format: cell-based, human; conditions: for reduction of transepithelial transport of BODIPY-glyburide: after 2 h
intracellular cAMP = assay: Measurement of intracellular cAMP; format: cell-based, human; conditions: 1 h, BeWo
CREB = assay: Western blot of CREB phosphorylation in BeWo cells; format: cell-based, human; conditions: 1 h
BCRP promoter = assay: ChIP of p-CREB binding to the BCRP promoter in BeWo cells; format: cell-based, human; conditions: 1 h
human placental explants = assay: Morphology of placental explants; format: cell-based; conditions: anandamide treatment; data not shown
BeWo cells [10] = system: BeWo cells
BeWo cells [11] = conditions: for effect alone on BeWo cell viability: AEA 10 μM or Ko143 1 μM alone, data not shown
[12] = cited from earlier work
[13] = AEA 1 μM, 24 h, human term placental explants
[14] = forskolin 50 μM, 24h, data not shown

In the case of Nc1ncnc2c1nc(Br)n2[C@@H]1O[C@@H]2COP(=O)(O)O[C@H]2[C@H]1O [8-Br-cAMP], the “attenuation of AEA down-regulation of BCRP expression and efflux activity” value (BCRP [1]; 8-Br-cAMP 1 mM, 24 h with AEA 10 μM, 24 h, BeWo) is reported as “abrogated; also recorded: completely attenuated”, the “prevention of AEA lowering of Hoechst 33342 efflux” value (BCRP [2]; 8-Br-cAMP 1 mM with AEA 10 μM, 24 h, BeWo) is reported as “completely prevented” and the “effect itself on Hoechst 33342 transport” value (BCRP [2]; 8-Br-cAMP 1 mM, 24 h, BeWo) is reported as “no effect”.

For CCCCC/C=C\C/C=C\C/C=C\C/C=C\CCCC(=O)NCCO [AEA, anandamide], the “reduction of BCRP mRNA expression” value (BCRP [3]) was 46%, the “reduction of hCGα mRNA expression” value [4, 13] was 48% and the “reduction of syncytin-1 mRNA expression” value [4, 13] was 25%. The “syncytin-2 mRNA expression” value ([4]; AEA treatment of placental explants, data not shown) was “unchanged”, the “down-regulation of BCRP protein” value (BCRP [5]) was 30% and the “lowering of hCGβ mRNA expression” value ([6]; AEA 0.01 μM, 24 h, BeWo) was 71%. The “lowering of syncytin-2 mRNA expression” value ([6]; AEA 1 μM, 24 h, BeWo) was 40%, the “decrease of hCGβ mRNA expression” value ([6]; AEA 10 μM, 18 and 24 h, BeWo) was 40-50% and the “decrease of syncytin-2 mRNA expression” value ([6]; AEA 10 μM, 18 and 24 h, BeWo) was 40-50%. The “expression of syncytin-1 or hCGα mRNAs” value ([6]; BeWo cells, data not shown) was “did not alter”, the “time of maximal reduction of BCRP mRNA” value (BCRP [1]; AEA 10 μM, BeWo, return to control levels by 48 h) was 24 h and the “lowest concentration at which repression of BCRP was observed” value (BCRP [1]; BeWo cells) was 10 nM. The “decrease of BCRP mRNA expression” value (BCRP [1]; all AEA concentrations between 0.01 μM and 10 μM, 24 h, BeWo) was 30-50%, the BCRP protein expression (BCRP [7]) was “reduced protein expression” and the “effect on ability of BeWo cells to efflux Hoechst 33342” value (BCRP [2]; AEA 10 μM present during uptake and efflux phase (untreated cells)) was “did not impact”. The “BCRP efflux activity (percent efflux of Hoechst 33342)” value (BCRP [2]; AEA 10 μM, 24 h pre-treatment, BeWo) was 15%, the “percent efflux of zearalenone” value (BCRP [8]; AEA 10 μM, 24 h) was 33% and the “reduction of transepithelial transport of BODIPY-glyburide” value (BCRP [9]; AEA 10 μM, 24 h) was 20%. The “basal intracellular levels of cAMP” value (intracellular cAMP; AEA 10 μM, control 34.8) was 12.4 pmol/mg protein, the “intracellular levels of cAMP” value (intracellular cAMP; forskolin 50 μM + AEA 10 μM) was 8,250 pmol/mg protein and the “forskolin-induced phosphorylation of CREB” value (CREB; AEA 10 μM co-treated with forskolin 50 μM) was “completely inhibited; also recorded: abolished”. The “p-CREB relative to total CREB protein” value (CREB; AEA 10 μM) was “no p-CREB was detected”, the “decrease of p-CREB binding to the BCRP promoter” value (BCRP promoter; AEA 10 μM) was 68% and the “changes to the morphology of the explants” value (human placental explants) was “did not induce any visible changes”. For the same molecule, the “reduction in the intracellular concentration of AEA” value (BeWo cells [10]; human, 30 min, 100 nM) was 44%, the “effect alone on BeWo cell viability” value (BeWo cells [11]) was “Neither Ko143 nor AEA alone affected” and the half-life in vivo [12] was under 5 min.

With COc1ccc(C(=O)c2c(C)n(CCN3CCOCC3)c3cc(I)ccc23)cc1 [AM630] the “inhibition of AEA-mediated down-regulation of BCRP mRNA” value (BCRP [1]; 24 h, BeWo) was “abrogated; also recorded: completely inhibited”.

For COc1cc(CNC(=O)CCCC/C=C/C(C)C)ccc1O [Capsaicin], the “effect on BCRP expression” value (BCRP [1]; capsaicin 1 μM, 24 h, BeWo, data not shown) was “no effect”.

For CCC(=O)NC[C@H](Cc1ccc(OCCc2nc(-c3ccccc3)oc2C)cc1)N/C(C)=C\C(=O)c1ccc(C(F)(F)F)cc1 [GW6471], the “reversal of the effects of AEA on BCRP” value (BCRP [1]; BeWo, data not shown) was “none of these chemicals reversed the effects of AEA”.

In the case of O=C(Nc1ccccc1)c1cc([N+](=O)[O-])ccc1Cl [GW9662], the “reversal of the effects of AEA on BCRP” value (BCRP [1]; BeWo, data not shown) is reported as “none of these chemicals reversed the effects of AEA”.

For CCOc1ccc(-c2nc3ccc(-c4nc5ccc(N6CCN(C)CC6)cc5[nH]4)cc3[nH]2)cc1 [Hoechst 33342], the “percent efflux of Hoechst 33342 taken up” value (BCRP [2]; vehicle-treated/control BeWo cells, Hoechst 33342 5 μM) was 35% and 33%.

For COc1ccc2c3c([nH]c2c1)[C@H](CC(C)C)N1C(=O)[C@H](CCC(=O)OC(C)(C)C)NC(=O)[C@@H]1C3 [Ko143], the “BCRP efflux activity (percent efflux of Hoechst 33342)” value (BCRP [2]; Ko143 1 μM present during assay, BeWo) was 8%, the “percent efflux of zearalenone” value (BCRP [8]; Ko143 1 μM) was 49% and the “reduction of transepithelial transport of BODIPY-glyburide” value (BCRP [9]; Ko143 1 μM, present during assay) was 32%. For the same molecule, the “effect on AEA retention” value (BeWo cells [10]; Ko143 1 μM, 3H-AEA 100 nM, BeWo) was “had no impact” and the “effect alone on BeWo cell viability” value (BeWo cells [11]) was “Neither Ko143 nor AEA alone affected”.

For COc1cccc(-c2cc(=O)c3ccccc3o2)c1N [PD98059], the “reversal of the effects of AEA on BCRP” value (BCRP [1]; BeWo, data not shown) was “none of these chemicals reversed the effects of AEA”.

For COc1cccc(NC(=O)/C=C/c2ccc(Cl)cc2)c1 [SB366791], the “reversal of the effects of AEA on BCRP” value (BCRP [1]; BeWo, data not shown) was “none of these chemicals reversed the effects of AEA”.

For C[C@H]1CCCC(=O)CCC/C=C/c2cc(O)cc(O)c2C(=O)O1 [ZLN, zearalenone], the “percent efflux of accumulated zearalenone” value (BCRP [8]; vehicle-treated BeWo cells, zearalenone 50 μM) was 71%.

With C=C[C@@]1(C)CC(=O)[C@]2(O)[C@@]3(C)[C@@H](O)CCC(C)(C)[C@@H]3[C@H](O)[C@H](OC(C)=O)[C@@]2(C)O1 [forskolin] the “inhibition of AEA-mediated reduction of BCRP transcription” value (BCRP [1]; [14]) was “partially inhibited”, the “effect on AEA-mediated reduction of Hoechst 33342 efflux” value (BCRP [2]; [14]) was “had no effect” and the “intracellular levels of cAMP” value (intracellular cAMP; forskolin 50 μM) was 12,800 pmol/mg protein. For the same molecule, the CREB phosphorylation (CREB; forskolin 50 μM) was “consistently increased” and the “reduction in p-CREB binding to the BCRP promoter” value (BCRP promoter; co-treatment with AEA 10 μM and forskolin 50 μM) was 12%.

For Cc1c(C(=O)NN2CCCCC2)nn(-c2ccc(Cl)cc2Cl)c1-c1ccc(Cl)cc1 [rimonabant], the “inhibition of AEA-mediated down-regulation of BCRP mRNA” value (BCRP [1]; 24 h, BeWo) was “only partially inhibited”.

In the case of C[C@H]1CCC[C@H](O)CCCCCc2cc(O)cc(O)c2C(=O)O1 [α-ZRN, α-zearalanol], the “LC50 values, AEA” value (BeWo cells [11]; human) is reported as 27.4 ± 9.1 µM and the “LC50 values, Ko143” value (BeWo cells [11]; human) is reported as 36.0 ± 10.1 µM.

For Lucifer yellow, the “percent of Lucifer yellow rejection” value (BCRP [9]; Lucifer yellow 20 μM, BeWo monolayer integrity) was 95.3 ± 3.7%.
